Drawing on ChEMBL document CHEMBL4266043, “Nuclear Factor Erythroid 2-Related Factor 2 Activating Triterpenoid Saponins from Camellia japonica Roots” (J Nat Prod, 2018), this text covers Activity, viability and fold change (FC) for 10 molecules.

Common to all, as to assay type: cell-based
The target in data set [1] is T1, Nuclear factor erythroid 2-related factor 2 (Homo sapiens) (UniProt Q16236).
T1 sequence (whole entry): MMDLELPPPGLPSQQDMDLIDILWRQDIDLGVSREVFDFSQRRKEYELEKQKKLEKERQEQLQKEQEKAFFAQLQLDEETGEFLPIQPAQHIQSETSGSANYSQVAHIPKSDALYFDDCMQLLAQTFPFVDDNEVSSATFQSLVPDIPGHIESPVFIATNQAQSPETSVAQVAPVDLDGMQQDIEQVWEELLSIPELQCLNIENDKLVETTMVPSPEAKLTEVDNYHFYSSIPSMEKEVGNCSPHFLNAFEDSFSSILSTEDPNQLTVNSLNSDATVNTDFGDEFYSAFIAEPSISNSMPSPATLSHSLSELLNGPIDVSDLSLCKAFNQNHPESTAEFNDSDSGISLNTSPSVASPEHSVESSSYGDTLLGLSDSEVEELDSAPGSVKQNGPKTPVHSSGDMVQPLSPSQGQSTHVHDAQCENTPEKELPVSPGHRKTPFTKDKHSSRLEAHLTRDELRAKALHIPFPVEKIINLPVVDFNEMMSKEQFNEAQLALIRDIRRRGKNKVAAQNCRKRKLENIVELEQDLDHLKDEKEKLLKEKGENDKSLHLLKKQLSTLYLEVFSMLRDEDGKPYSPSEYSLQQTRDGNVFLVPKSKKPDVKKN
The data set can be described thus: Activation of Nrf2 in human HaCaT cells at 25 uM after 6 hrs by ARE-driven luciferase reporter gene assay relative to control. The method, boiled down:
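Used HaCaT cells stably carrying 3xARE-luciferase, in RPMI 1640 with 10% FBS at 37 °C, 5% CO2, plated overnight. Exposure 6 h at 25 μM. Cells lysed in passive lysis buffer 15 min at room temperature. Luciferase read by kit and normalized to total protein, expressed versus vehicle. Mean ± SD from three independent experiments, t test.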
(In general: A reporter such as luciferase makes a cellular process visible.)

A further data set deals with HaCaT. The data set can be described thus: Cytotoxicity against human HaCaT cells assessed as decrease in cell viability at 3.125 to 25 uM after 24 hrs by MTT assay. The method, boiled down: (§1)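 MTT assay on HaCaT cells (RPMI 1640, 10% FBS, 37 °C, 5% CO2), plated overnight, then exposed 24 h to 3.125–25 μM. MTT (5 mg/mL solution) added for 2 h, medium removed, formazan dissolved in DMSO and read at 570 nm. Viability given as percent, mean ± SD of three independent experiments.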
On the technique in general: Tetrazolium assays rely on reduction of a dye to a coloured formazan, in cell work by metabolically active cells.

Data set [2] has as its target T1, Nuclear factor erythroid 2-related factor 2 (Homo sapiens). The data set can be described thus: Activation of Nrf2 in human HaCaT cells assessed as increase in nuclear Nrf2 accumulation at 25 uM after 6 hrs by Western blot analysis. The method, boiled down:
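HaCaT cells grown to 60−70% confluency, treated 6 h at 25 μM (vehicle DMSO 0.1%). Nuclear fraction obtained with M-PER lysis (10 min on ice), spin at 3000 rpm, pellet resuspended, sonicated, protein by BCA. 25 μg protein run on 10% SDS-PAGE, nitrocellulose transfer, milk block, anti-Nrf2 and histone H3 antibodies, HRP secondary, ECL detection.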
(In general: In western blotting, separated proteins are transferred to a membrane and probed.)

Data set [3] can be described thus: Cytotoxicity against human HaCaT cells assessed as cell viability at 25 uM after 24 hrs by MTT assay. The following applies: read-out: Activity. The method, boiled down: as §1

The source made the active and inactive calls. The calls are words filed in the database; no cut-off is given here.

As for `CCC(C)C(=O)O[C@H]1[C@H](O)C(C)(C)C[C@H]2C3=CC[C@@H]4[C@@]5(C)CC[C@H](O[C@@H]6O[C@H](C(=O)O)[C@@H](O)[C@H](O[C@@H]7OC[C@H](O)[C@H](O[C@@H]8O[C@@H](C)[C@H](O)[C@@H](O)[C@H]8O)[C@H]7O)[C@H]6O)[C@@](C)(CO)[C@@H]5CC[C@@]4(C)[C@]3(C)[C@@H](OC(=O)CC(C)C)[C@@H](O)[C@]21CO` (stereo not given in full), the outcome in data set [1] and in data set [2] was Active. Besides, in the data set with HaCaT, the Activity entry is “Non-Toxic”.
For `C/C=C(/C)C(=O)O[C@H]1[C@H](OC(=O)CC(C)C)[C@]2(CO)[C@H](O)C[C@]3(C)C(=CC[C@@H]4[C@@]5(C)CC[C@H](O[C@@H]6O[C@H](C(=O)O)[C@@H](O)[C@H](O[C@@H]7OC[C@H](O)[C@H](O[C@@H]8O[C@@H](C)[C@H](O)[C@@H](O)[C@H]8O)[C@H]7O)[C@H]6O)[C@@](C)(CO)[C@@H]5CC[C@]43C)[C@@H]2CC1(C)C`, the viability at 24 h, 25 µM in data set [3] turned out to be 69.7%. In addition, the outcome in data set [1] and in data set [2] was Active.
`C/C=C(/C)C(=O)O[C@H]1[C@H](OC(=O)C(C)CC)[C@]2(CO)[C@H](O)[C@H](O)[C@]3(C)C(=CC[C@@H]4[C@@]5(C)CC[C@H](O[C@@H]6O[C@H](C(=O)O)[C@@H](O)[C@H](O[C@@H]7OC[C@H](O)[C@H](O[C@@H]8O[C@@H](C)[C@H](O)[C@@H](O)[C@H]8O)[C@H]7O)[C@H]6O)[C@@](C)(C=O)[C@@H]5CC[C@]43C)[C@@H]2CC1(C)C` (stereo not given in full): the result in data set [1] and in data set [2] was Active. The Activity result in the data set on HaCaT is listed as “Non-Toxic”.
For `C/C=C(/C)C(=O)O[C@H]1[C@H](OC(=O)/C(C)=C/C)[C@]2(CO)[C@H](O)[C@H](O)[C@]3(C)C(=CC[C@@H]4[C@@]5(C)CC[C@H](O[C@@H]6O[C@H](C(=O)O)[C@@H](O)[C@H](O[C@@H]7OC[C@H](O)[C@H](O[C@@H]8O[C@@H](C)[C@H](O)[C@@H](O)[C@H]8O)[C@H]7O)[C@H]6O)[C@@](C)(CO)[C@@H]5CC[C@]43C)[C@@H]2CC1(C)C`, in data set [1], the fold change (FC) was 3. Besides, in the data set with HaCaT, the Activity entry is “Non-Toxic”. For the same molecule, the result in data set [2] was Active.
For the molecule `C/C=C(/C)C(=O)O[C@H]1[C@H](OC(=O)C(C)CC)[C@]2(CO)[C@H](OC(C)=O)C[C@]3(C)C(=CC[C@@H]4[C@@]5(C)CC[C@H](O[C@@H]6O[C@H](C(=O)O)[C@@H](O)[C@H](O[C@@H]7OC[C@H](O)[C@H](O[C@@H]8O[C@@H](C)[C@H](O)[C@@H](O)[C@H]8O)[C@H]7O)[C@H]6O)[C@@](C)(CO)[C@@H]5CC[C@]43C)[C@@H]2CC1(C)C` (stereo not given in full), the result in data set [1] and in data set [2] was Active. Also, the Activity entry with HaCaT is given as “Non-Toxic”.
`C/C=C(/C)C(=O)O[C@H]1[C@H](OC(=O)CC(C)C)[C@]2(CO)[C@H](O)[C@H](O)[C@]3(C)C(=CC[C@@H]4[C@@]5(C)CC[C@H](O[C@@H]6O[C@H](C(=O)O)[C@@H](O)[C@H](O[C@@H]7OC[C@H](O)[C@H](O[C@@H]8O[C@@H](C)[C@H](O)[C@@H](O)[C@H]8O)[C@H]7O)[C@H]6O)[C@@](C)(C=O)[C@@H]5CC[C@]43C)[C@@H]2CC1(C)C`: the outcome in data set [1] and in data set [2] was Active. For the same molecule, in the data set on HaCaT, the Activity result is reported as “Non-Toxic”.
As to `C/C=C(/C)C(=O)O[C@H]1[C@H](OC(=O)CC(C)C)[C@]2(CO)[C@H](OC(C)=O)[C@H](OC(C)=O)[C@]3(C)C(=CC[C@@H]4[C@@]5(C)CC[C@H](O[C@@H]6O[C@H](C(=O)O)[C@@H](O)[C@H](O[C@@H]7OC[C@H](O)[C@H](O[C@@H]8O[C@@H](C)[C@H](O)[C@@H](O)[C@H]8O)[C@H]7O)[C@H]6O)[C@@](C)(CO)[C@@H]5CC[C@]43C)[C@@H]2CC1(C)C`, the result in data set [1] and in data set [2] was Active. In the data set with HaCaT, the Activity entry is “Non-Toxic”.
For the molecule `C/C=C(/C)C(=O)O[C@H]1[C@H](OC(=O)C(C)CC)[C@]2(CO)[C@H](O)C[C@]3(C)C(=CC[C@@H]4[C@@]5(C)CC[C@H](O[C@@H]6O[C@H](C(=O)O)[C@@H](O)[C@H](O[C@@H]7OC[C@H](O)[C@H](O[C@@H]8O[C@@H](C)[C@H](O)[C@@H](O)[C@H]8O)[C@H]7O)[C@H]6O)[C@@](C)(CO)[C@@H]5CC[C@]43C)[C@@H]2CC1(C)C` (stereo not given in full), in data set [3], the viability at 24 h, 25 µM turned out to be 72.7%. In addition, the result in data set [1] and in data set [2] was Active.
Regarding `C/C=C(/C)C(=O)O[C@H]1[C@H](OC(=O)C(C)CC)[C@]2(CO)[C@H](O)[C@H](O)[C@]3(C)C(=CC[C@@H]4[C@@]5(C)CC[C@H](O[C@@H]6O[C@H](C(=O)O)[C@@H](O)[C@H](O[C@@H]7OC[C@H](O)[C@H](O[C@@H]8O[C@@H](C)[C@H](O)[C@@H](O)[C@H]8O)[C@H]7O)[C@H]6O)[C@@](C)(CO)[C@@H]5CC[C@]43C)[C@@H]2CC1(C)C` (stereo not given in full), in data set [1], the fold change (FC) stood at 2. The Activity result with HaCaT is “Non-Toxic”. In data set [2], the result was Active.
The corresponding values for `C/C=C(/C)C(=O)O[C@H]1[C@H](OC(=O)/C(C)=C\C)[C@]2(CO)[C@H](O)[C@H](O)[C@]3(C)C(=CC[C@@H]4[C@@]5(C)CC[C@H](O[C@@H]6O[C@H](C(=O)O)[C@@H](O)[C@H](O[C@@H]7OC[C@H](O)[C@H](O[C@@H]8O[C@@H](C)[C@H](O)[C@@H](O)[C@H]8O)[C@H]7O)[C@H]6O)[C@@](C)(CO)[C@@H]5CC[C@]43C)[C@@H]2CC1(C)C` are 4, “Non-Toxic” and “Active”.
